Screening results (PubChem)
Shown are actives, neighbours in structure and some others; about 3.7% of the full set was active somewhere.
Cl transport mod = modulates chloride dependent transport by human KCC2; B-score of Tl+ flux slope (higher = more flux/activation; lower = inhibition) at 10 µM; AID 1456; KCC2 cells, thallium flux FluoZin-2 fluorescence; actives 2.2% (n = 190,000);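 active means thallium flux slope and its plate-corrected score both differing from the plate sample mean at a set confidence after two filtering rounds, in either direction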;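 further: slope of fluorescence scaled to starting intensity during 10 to 20 s after thallium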
ROMK mod = modulates human ROMK potassium channel activity; B-score at 10 µM; AID 1918; actives 2% (n = 130,000); P48048; Tet-inducible ROMK, thallium flux fluorescence; actives lie on both sides;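 active means signal ratio slope over the read window, or its plate-corrected B-score, at least 3 SD from the plate mean, either direction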;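 further: B-score of the F/F0 ratio slope over 7 to 12 s after thallium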
Target sequence (P48048 whole entry, looked up): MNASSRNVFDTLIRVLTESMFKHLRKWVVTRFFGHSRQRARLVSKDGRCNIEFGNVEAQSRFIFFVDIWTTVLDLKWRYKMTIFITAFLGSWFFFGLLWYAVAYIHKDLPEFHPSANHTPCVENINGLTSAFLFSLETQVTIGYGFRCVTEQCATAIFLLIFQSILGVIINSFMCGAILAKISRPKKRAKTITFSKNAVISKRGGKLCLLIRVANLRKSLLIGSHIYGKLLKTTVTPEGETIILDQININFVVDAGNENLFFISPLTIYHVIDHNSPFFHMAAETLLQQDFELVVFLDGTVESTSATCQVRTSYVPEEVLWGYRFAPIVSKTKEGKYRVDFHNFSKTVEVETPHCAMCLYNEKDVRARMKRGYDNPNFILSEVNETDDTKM
Arbovirus anti = antivirals against arbovirus infection; inhibition, % at 10 µM; arbovirus infection cell-based antiviral screen; AID 1251; actives 0.37% (n = 200,000); in the data active means inhibition above about 30%
Mdm2 ligase inh = inhibitors of human Mdm2 E3 ubiquitin ligase; Q00987; cell-based MDM2 ubiquitination luciferase reporter, 2 h; 0 = plate control, 100 = twice control, blank-subtracted; signal enhancement, % at 5 µM; actives 0.11% (n = 210,000); AID 1230;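 active means signal enhancement of 30% or more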;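 further: luminescence tracks abundance of the self-degrading MDM2-luciferase fusion protein; higher signal means inhibition of MDM2 E3 ligase activity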
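test system = mammalian cells stably expressing self-ubiquitinating, self-degrading MDM2 E3–luciferase fusion | quantity = 2000 cells/well | incubation = cell settling 4 h, compound treatment 2 h, both 37 °C | signal = luminescence with SteadyLite reagent, 15 min at room temperature | evaluation = % enhancement relative to plate controls after blank subtraction | benchmarks = plate controls and plate blanks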
PKD1 inh = PKD1 (human) kinase inhibition; Q15139; PKD1 kinase fluorescence polarization assay; inhibition, % (concentration not given with the values); actives 0.056% (n = 200,000); in the data active means inhibition above about 50%
Calpain2 inh = blocks pig calpain II enzyme activity. inhibition, % at 16 µM. purified calpain II, fluorogenic peptide substrate, 30 min. AID 1236. actives 0.37% (n = 220,000);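 active means inhibition above about 50%, limit read from the data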
Hits are given with their value; – = inactive; · = no result shown.

SMILES | Cl transport mod | ROMK mod | Arbovirus anti | Mdm2 ligase inh | PKD1 inh | Calpain2 inh
O=C(COc1ccccc1)N/N=C/c1ccc2c(c1)OCO2 | – | – | – | – | – | –
S=C(c1ccc(N2CCCC2)cc1)N1CCCCC1 | – | · | – | – | – | 64
CN(C)S(=O)(=O)c1ccc(C(=O)Nc2nnc(-c3ccc4c(c3)CCCC4)o2)cc1 | 8.1 | · | – | – | – | –
N#Cc1nc(Cc2cccc3ccccc23)oc1NCCCn1ccnc1 | -3.4 | · | – | – | – | –
O=C(Nn1c(C2CCCCC2)nc2ccccc2c1=O)c1ccc([N+](=O)[O-])cc1Cl | – | – | – | – | – | –
COC(=O)/C=c1/s/c(=C(/C#N)C(=O)N2CCOCC2)n(-c2ccccc2)c1=O | · | – | – | – | – | –
O=C(Nc1ccccc1)N1CCN(Cc2ccc(Cl)cc2)CC1 | – | · | – | – | – | –
O=C1c2ccc(Br)cc2C(=O)N1c1ccc(Cc2ccncc2)cc1 | · | – | – | – | – | 88.3
Cc1ccc(-c2nsc(SCC(=O)NCc3ccc4c(c3)OCO4)n2)cc1 | – | · | – | – | – | –
C=CCn1c(CNC(=O)c2cccs2)nnc1SCc1ccc(Cl)cc1Cl | – | · | 63 | – | – | –
COc1ccc(NC(=S)N(CCO)Cc2ccccc2)cc1 | – | – | – | – | – | –
O=C1CC(c2ccc(Br)cc2)NC(c2ccc(Br)cc2)C1c1ccccc1 (stereo unspecified) | – | · | 45.2 | – | – | –
COc1ccc(CNc2oc(Cc3cccc4ccccc34)nc2C#N)cc1 | -5.2 | – | – | – | – | –
COCCN(C(=O)CNC(=O)c1cccs1)C(C(=O)NC1CCCC1)c1cccs1 (stereo unspecified) | – | · | – | – | – | –
O=C(Nc1cccc2ccccc12)/C(Cl)=C/c1ccccc1 | · | · | – | – | – | 58
COC(=O)c1ccc(NC(=S)Nc2ccccc2)cc1 | – | · | – | – | – | –
O=C(O)c1ccccc1Nc1cccc(C(F)(F)F)c1 | – | · | 38 | · | – | –
O=C(Cn1cnc2c(nnn2Cc2ccc(Cl)cc2)c1=O)N1CCN(c2ccccc2)CC1 | -3.9 | · | – | – | – | –
O=C(CSc1cccc[n+]1[O-])c1cc2ccccc2o1 | 7.2 | – | – | – | – | –
COc1ccc(S(=O)(=O)NNC(=O)c2ccc(-n3c(C)ccc3C)cc2)cc1 | · | · | · | – | · | –
CCCCCCCCCCCC(=O)NC(C(=O)O)C(O)c1ccccc1 (stereo unspecified) | – | – | 32 | – | – | –
Oc1ccc(/C=C/c2ccc3ccccc3n2)cc1 | – | – | – | – | – | –
COc1ccc(C(CCNCc2ccc(F)cc2)c2ccc(F)cc2)cc1 (stereo unspecified) | – | – | – | – | – | –
O=C(CCN1C(=O)/C(=C/c2ccc3c(c2)OCO3)SC1=S)Nc1ccccc1 | – | · | – | – | – | 58
COCCCNC(=O)CN(c1cc([N+](=O)[O-])ccc1OC)S(C)(=O)=O | · | – | – | – | – | –
SMILES | Cl transport mod | ROMK mod | Arbovirus anti | Mdm2 ligase inh | PKD1 inh | Calpain2 inh
COC(=O)c1cccc(C23CC4(C2)[C@H](CN(Cc2cccnc2)[C@@H]4c2ccccc2)C3c2ccc(Cl)nc2)c1 (stereo partly specified) | – | · | · | – | · | –
COc1ccc(N(C(=O)Cn2nnc(-c3ccccc3F)n2)C(C(=O)NCC2CCCO2)c2ccc(Cl)cc2)cc1 (stereo unspecified) | – | · | – | – | – | 67
Cc1csc(NC(=O)C2CCN(S(=O)(=O)c3ccccc3F)CC2)n1 | – | – | – | – | – | –
O=C(CSc1ccc(Cl)cc1)NC1CCCC1 | – | · | – | – | – | –
CCCCOCCCNC(=O)/C=C/c1ccccc1Cl | · | · | · | · | – | ·
COc1ccc(OCC(=O)NC(=S)Nc2ccc(N3CCOCC3)c(Cl)c2)cc1 | 36 | – | – | – | – | –
COc1ccc2cc(C(=O)C3CCCN(C(=O)Cc4c(C)noc4C)C3)ccc2c1 (stereo unspecified) | · | – | – | – | – | –
CC(C)(C)c1cc(-c2csc(Nc3ccccc3)[n+]2Cc2ccc(C(=O)O)cc2)cc(C(C)(C)C)c1O | – | – | · | – | · | –
Nn1c(SCC(=O)NCCCc2ccccc2)nnc1-c1cccnc1 | – | · | · | – | · | –
COC(=O)[C@@H]1C[C@@]2(O)[C@H](O)[C@H](O)[C@H](O)C[C@H]2N1Cc1ccc(C(F)(F)F)cc1 | – | · | · | – | · | –
O=C1CSCN1c1cc(Cl)ccc1Cl | – | – | – | – | 75 | –
CC(C)(C)OC(=O)NCCCCCNC(=O)c1[nH]cnc1C(=O)N[C@@H](CCCCNC(=O)OC(C)(C)C)C(=O)OC(C)(C)C | – | · | – | · | – | 54
CCCCOC(=O)c1ccc(NC(=S)NC(=O)c2c(Cl)cnn2CC)cc1 | 23.5 | · | – | – | – | –
